BindingDB's records for doi:10.1021/jm010408m (University of Missouri-Columbia, 2002)

target: Melanocyte-stimulating hormone receptor (Mus musculus, UniProt Q01727); experiment: In vitro binding affinity for the melanoma receptor was determined in the murine melanoma B16/F1 cell line
In short: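 Competitive displacement on B16/F1 cells seeded at 0.2 million/well and attached overnight. They were rinsed twice with PBS/0.2% BSA and lysed in 1.0 M NaOH. Cell-bound radioactivity was counted and IC50 fitted.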

Sequence of Melanocyte-stimulating hormone receptor (Q01727 whole entry): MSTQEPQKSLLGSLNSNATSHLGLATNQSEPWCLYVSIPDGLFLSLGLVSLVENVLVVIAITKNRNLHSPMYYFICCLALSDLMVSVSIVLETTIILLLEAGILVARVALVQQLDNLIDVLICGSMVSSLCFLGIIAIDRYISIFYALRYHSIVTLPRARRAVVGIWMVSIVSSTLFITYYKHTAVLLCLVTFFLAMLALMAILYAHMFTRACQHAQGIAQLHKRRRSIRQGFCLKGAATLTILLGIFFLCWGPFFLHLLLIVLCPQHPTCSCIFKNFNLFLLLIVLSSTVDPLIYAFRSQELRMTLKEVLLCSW

| IC50 | SMILES |
| --- | --- |
| 3.3 nM | CC(=O)NC(CCCCNC(=O)CN1CCN(CC(=O)O)CCN(CC(=O)O)CCN(CC(=O)O)CC1)C(=O)NC1[S][ReH]23([OH])[S]C(C(=O)NC(CCCCNC(=O)OCc4ccccc4)C(=O)N4CCCC4C(=O)NC(C(N)=O)C(C)C)NC(=O)C(Cc4c[nH]c5ccccc45)NC(=O)C(CCCNC(=N)N)NC(=O)[C@H](Cc4ccccc4)NC(=O)C(Cc4cnc[nH]4)NC(=O)C(CCC(=O)O)NC(=O)C([S]2)[N]3C1=O (stereo partly drawn) [Ac-Lys(DOTA)-ReCCEHdFRWCKPV-NH2] |
| 1.2 nM | CC(C)C(NC(=O)C1CCCN1C(=O)C(CCCCN)NC(=O)C1NC(=O)C(Cc2c[nH]c3ccccc23)NC(=O)C(CCCNC(=N)N)NC(=O)[C@H](Cc2ccccc2)NC(=O)C(Cc2cnc[nH]2)NC(=O)C(CCC(=O)O)NC(=O)C2[S][ReH]3([OH])([S]1)[S]C(NC(=O)CN1CCN(CC(=O)O)CCN(CC(=O)O)CCN(CC(=O)O)CC1)C(=O)[N]23)C(N)=O (stereo partly drawn) [DOTA-ReCCEHdFRWCKPV-NH2] |
| 2.1 nM | CC(C)C(NC(=O)C1CCCN1C(=O)C(CCCNC(=N)N)NC(=O)C1NC(=O)C(Cc2c[nH]c3ccccc23)NC(=O)C(CCCNC(=N)N)NC(=O)[C@H](Cc2ccccc2)NC(=O)C(Cc2cnc[nH]2)NC(=O)C(CCC(=O)O)NC(=O)C2[S][ReH]3([OH])([S]1)[S]C(NC(=O)CN1CCN(CC(=O)O)CCN(CC(=O)O)CCN(CC(=O)O)CC1)C(=O)[N]23)C(N)=O (stereo partly drawn) [DOTA-ReCCEHdFRWCRPV-NH2] |
